# APOBEC3G inh = blocks human APOBEC3G single-stranded DNA deamination; Q9HC16; recombinant A3G, ssDNA deamination FAM/TAMRA fluorescence; inhibition, % at 20 µM; 330,000 tested, 0.28% active;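 active = inhibition of at least 40% at 20 µM, with no more than 30% in the related APOBEC3A deaminase screen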;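 also: plate controls were DMSO wells with A3G for no effect and wells lacking A3G enzyme for full effect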
# Target sequence (Q9HC16 whole entry, looked up): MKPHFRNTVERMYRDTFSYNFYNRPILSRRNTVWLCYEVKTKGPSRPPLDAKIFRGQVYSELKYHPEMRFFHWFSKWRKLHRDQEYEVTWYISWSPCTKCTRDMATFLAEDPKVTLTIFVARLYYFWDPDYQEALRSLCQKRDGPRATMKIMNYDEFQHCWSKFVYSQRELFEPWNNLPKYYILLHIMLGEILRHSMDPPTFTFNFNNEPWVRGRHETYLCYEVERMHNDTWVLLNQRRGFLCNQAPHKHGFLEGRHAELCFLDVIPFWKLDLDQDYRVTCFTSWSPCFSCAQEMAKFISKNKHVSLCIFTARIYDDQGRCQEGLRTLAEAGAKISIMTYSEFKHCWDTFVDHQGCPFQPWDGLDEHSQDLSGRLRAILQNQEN
# A3A deaminase = human APOBEC3A DNA deaminase inhibition. AID 493011. 330,000 tested, 0.41% active. inhibition, % at 20 µM. P31941. recombinant A3A, FAM/TAMRA ssDNA deamination fluorescence;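 active = at least 40% inhibition at 20 µM here, with at most 30% in a related deaminase screen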;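 also: plate controls were A3A with DMSO for no effect and wells lacking A3A enzyme for full effect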
# Target sequence (P31941 whole entry, looked up): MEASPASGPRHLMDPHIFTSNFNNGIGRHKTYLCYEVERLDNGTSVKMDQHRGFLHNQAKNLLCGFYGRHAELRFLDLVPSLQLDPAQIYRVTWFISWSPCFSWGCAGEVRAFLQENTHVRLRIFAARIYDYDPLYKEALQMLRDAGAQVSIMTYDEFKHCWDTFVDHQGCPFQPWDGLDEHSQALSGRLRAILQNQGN
# Mot1-301 SUMO = blocks SUMOylation pathway, rescuing yeast Mot1-301 growth; S. cerevisiae Mot1-301 growth rescue, ATP luminescence, 38.5C; percent above DMSO median, 100 means doubled; growth rescue, % at 18.8 µM; 320,000 tested, 1% active; AID 2716;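 active = every valid replicate shows activation above 250% relative to neutral control wells; inactive = the rest, any valid replicate at or below 250%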;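 also: OY570 slx delta 5 strain wells were the positive control but not used for scaling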
# ARFGAP1 inhibitor = inhibitors of rat ARFGAP1. Q62848. Arfgap1-stimulated ARF1 GTP hydrolysis, GDP FP detection. inhibition, % at 16.5 µM. 360,000 tested, 0.26% active. AID 651572;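 active = inhibition above a per-plate limit, mean inhibition of low control wells plus 3 SD, cut at about 25% in these data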;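 also: 0% = DMSO wells with enzyme and 100% = wells lacking Arfgap1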
# Target sequence (Q62848 1-136 limits assumed): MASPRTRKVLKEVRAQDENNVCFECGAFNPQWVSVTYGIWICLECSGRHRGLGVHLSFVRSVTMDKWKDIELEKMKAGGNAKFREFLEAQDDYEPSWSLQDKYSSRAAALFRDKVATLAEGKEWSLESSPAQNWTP
#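 Material – truncated rat Arfgap1 GAP domain · Buffer or medium – HEPES-based buffer, pH 7.5 · Reagent – human ARF1(Δ1-17)-GTP substrate · Dosing – 16.5 µM single point, 1.26% DMSO · Schedule – GTP hydrolysis reaction 2 h at 25 °C · Technique – GDP detection by fluorescence polarization · Benchmarks – No-Arfgap1 wells (100%) versus DMSO full-reaction wells (0%) · Repeats – single replicate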
# C2C12 statin = protects C2C12 myotubes from simvastatin toxicity; rescue of ATP level, % at 7.49 µM; 330,000 tested, 0.78% active; ATP luminescence, 48 h; scaled: DMSO 0, geranylgeraniol control 100;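 active = mean ATP rescue above about 67%, or every replicate alone reaching that limit, limit read from the data, passing the limit was not always enough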;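 also: myotubes were challenged with 10 µM simvastatin during compound exposure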
# ASAP1 GAP inh = blocks human ASAP1-stimulated Arf1 GTP hydrolysis; Q9ULH1; GDP FP detection; inhibition, % at 16.5 µM; 360,000 tested, 0.19% active; AID 624377; in the data active = inhibition above about 25%;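 also: 0% = vehicle with enzyme and substrate and 100% = no enzyme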
# Numbers without * were called inactive; . = no result given; + = active, no number. Hits are enriched below; roughly 2.1% of the tested compounds scored in any of these assays.
SMILES,APOBEC3G inh,A3A deaminase,Mot1-301 SUMO,ARFGAP1 inhibitor,C2C12 statin,ASAP1 GAP inh
CNC[C@H]1OCCCC[C@@H](C)Oc2ccc(NS(=O)(=O)c3ccc(OC)cc3)cc2C(=O)N([C@H](C)CO)C[C@H]1C,.,.,.,.,-2.2,.
O=C1CC(C(=O)N2CCCc3ccccc32)CN1c1ccc(F)cc1 (stereo not given),-7.5,-1.3,-4.3,-12.7,-23.2,-5.1
COc1cc(-c2noc(-c3ccccc3C(=O)NCc3ccco3)n2)cc(OC)c1OC,12.8,1.2,2.8,5.2,100.2*,-4.5
CO[C@H]1CN(C)C(=O)c2ccc(NS(=O)(=O)c3cccc(F)c3)cc2OC[C@H](C)NC[C@H]1C,.,.,.,.,-19.5,.
Cc1ccc(S(=O)(=O)N(Cc2ccccc2)Cc2ccco2)cc1,-5.1,-2.2,49.3,-5.8,-17.5,-1.3
O=c1[nH]c(CN2CCCCC2)nc2c1C1(CCCCC1)Cc1ccccc1-2,3.0,2.2,-11.0,2.5,90.8*,-2.9
COc1cccc(NC(=O)N[C@H]2C=C[C@H](CC(=O)N3CCCCC3)O[C@H]2CO)c1,.,.,.,.,-2.2,.
CC(C)CC#Cc1cnc2c(c1)C(=O)N([C@H](C)CO)C[C@H](C)[C@@H](CN(C)C(=O)Cc1ccccc1)O2,.,.,.,.,77.3*,.
Cc1ccc(NC2=C/C(=N\S(=O)(=O)c3cccs3)c3ccccc3C2=O)c(C)c1,-0.9,4.1,-33.1,.,.,.
CO[C@@H]1CN(C)C(=O)c2cc(NC(=O)Nc3ccccc3)ccc2OC[C@@H](C)N(CC2CC2)C[C@H]1C,.,.,.,.,-13.0,.
Cc1noc(C)c1NC(=O)N(C)C[C@@H]1Oc2ccc(NC(=O)NC3CCCCC3)cc2C(=O)N([C@H](C)CO)C[C@H]1C,.,.,.,.,12.2,.
CS(=O)(=O)Nc1ccc2c(c1)[C@@H]1C[C@@H](CC(=O)N3CCOCC3)O[C@H](CO)[C@@H]1O2,.,.,.,.,-6.0,.
COc1ccc(C(=O)Nc2nccs2)cc1OC,3.7,4.6,21.8,4.9,-1.7,-2.3
C[C@@H]1CN([C@@H](C)CO)C(=O)c2cccc(NS(=O)(=O)c3ccc(F)cc3)c2O[C@H]1CN(C)C,.,.,.,.,-0.7,.
C[C@@H]1CN([C@@H](C)CO)C(=O)c2cc(NS(=O)(=O)c3cn(C)cn3)ccc2O[C@@H]1CN(C)S(=O)(=O)c1cccs1,.,.,.,.,25.6,.
O=C(NCc1ccccc1Cl)c1cnccn1,-3.5,0.9,18.2,-14.7,66.9*,-2.7
O=C(/C(=C/c1ccc(Cl)cc1)c1nc2ccccc2[nH]1)c1cccs1,-5.8,-2.1,520.6*,.,181.3*,.
CC(C)NC(=O)N1[C@@H](C#N)[C@H](c2ccc(C#CC3CCCC3)cc2)[C@@H]1CO,.,.,.,.,-25.6,.
Oc1ccccc1N1CCN(c2nnnn2-c2ccccc2)CC1,-3.3,0.8,439.0*,18.5,.,0.9
O=C(Nc1ccc(-c2nc3ncccc3o2)cc1)c1ccc([N+](=O)[O-])o1,-1.8,0.3,-2.4,-2.6,226.5*,-6.5
CN(C)CC(=O)Nc1ccc2c(c1)[C@@H]1C[C@@H](CC(=O)NCCc3ccccc3)O[C@@H](CO)[C@@H]1O2,.,.,.,.,-0.5,.
COc1cc(OC)cc(C(=O)N[C@H](C(=O)Nc2cccc(S(=O)(=O)N3CCCC3)c2)C(C)C)c1,-6.2,-2.2,720.3*,-5.0,19.4,-12.6
COCc1cn(CC[C@H]2CC[C@H](NC(=O)Nc3ccc(C(F)(F)F)cc3)[C@H](CO)O2)nn1,.,.,.,.,-8.6,.
O=C(c1csc(Nc2cccc3ccccc23)n1)N1CCCC1,-5.5,-2.6,607.2*,8.8,3.8,-5.0
CO[C@@H]1CN(C)C(=O)c2cc(NC(=O)C3CCCCC3)ccc2OC[C@@H](C)NC[C@@H]1C,.,.,.,.,-10.9,.
SMILES,APOBEC3G inh,A3A deaminase,Mot1-301 SUMO,ARFGAP1 inhibitor,C2C12 statin,ASAP1 GAP inh
COc1cc(C(=O)COC(=O)C2CCCCC2)cc(OC)c1OC,-7.7,-4.6,-3.3,-11.6,-3.1,-15.3
O=P(c1ccccc1)(c1ccccc1)c1ccc(O)cc1,-10.6,-7.4,348.9*,-0.2,11.3,-6.5
C[C@H](CO)N1C[C@H](C)[C@H](CN(C)S(=O)(=O)c2ccc(C#N)cc2)Oc2ncc(C#Cc3cccc(F)c3)cc2C1=O,.,.,.,.,21.9,.
CCC(=O)Nc1ccc2c(c1)C(=O)N(C)[C@@H]1CC[C@H](CC(=O)NC3Cc4ccccc4C3)O[C@@H]1CO2,.,.,.,.,-10.5,.
CCc1ccc([C@@H]2CC=C(C(=O)O)[C@H](c3ccc(Br)cc3)N2S(=O)(=O)c2ccc(C)cc2)cc1,-5.7,-5.5,300.2*,-8.2,21.6,5.7
COc1cc(OC)cc(C(=O)Nc2ccccc2C(=O)N2CCCC2)c1,-5.9,-1.9,-8.0,-3.2,114.8*,1.5
COC(=O)c1cc(OC)c(OC)cc1NC(=O)Nc1cccc(C(C)=O)c1,-1.0,6.8,-2.9,-0.4,114.1*,7.3
O=C(Cc1ccccc1)N/N=C/c1cccnc1,-8.5,-1.4,313.3*,-0.5,10.1,5.3
COc1ccc(NC(=O)CN(C)C(=O)c2cn(-c3ccccc3)nc2-c2ccc(OC)cc2)cc1,-5.7,-1.2,2.4,5.4,-5.7,-8.4
COc1ccc(C#Cc2c(-c3ccccc3)n(-c3ccccc3)c3ccc(CO)cc23)cc1,-6.2,-0.9,-15.9,8.0,89.1*,11.7
O=C1/C(=C/c2ccncc2)CCC/C1=C\c1ccncc1,.,.,.,-7.6,249.5*,-8.7
CC(=O)CSc1nc(C(F)(F)F)cc(=O)n1-c1ccccc1,-6.1,-4.6,-13.6,-0.9,150.8*,2.2
CC(C)[C@H](NC(=O)NCCc1ccccc1)C(=O)O,-5.3,-4.9,.,0.1,92.0*,-7.5
CCOC(=O)c1cc(NC(=O)NCc2ccco2)c(C)nc1C,-4.3,-0.2,-9.1,2.3,82.6*,1.6
CC(C)[C@H](NS(=O)(=O)c1ccccc1)C(=O)OCC(=O)NC(=O)NC1CCCCC1,-7.9,-3.2,-8.7,8.9,113.6*,4.2
O=C(C[C@@H]1CC[C@H]2[C@@H](COC[C@H](O)CN2C(=O)c2cnccn2)O1)NCc1ccc(F)cc1,.,.,.,.,-11.5,.
O=C(COc1ccc2c(c1)oc(=O)c1ccccc12)NCC1CCC(C(=O)O)CC1 (stereo not given),-3.5,-3.7,619.6*,7.0,1.5,3.5
Cc1ccc2c(c1)N(Cc1ccccc1)C(=O)C(C)O2 (stereo not given),.,.,.,8.1,2.2,6.6
C[C@@H]1CCCCO[C@@H](CN(C)S(=O)(=O)c2ccc(F)cc2)[C@H](C)CN([C@@H](C)CO)C(=O)c2cc(NC(=O)Nc3cccc4ccccc34)ccc2O1,.,.,.,.,83.6*,.
Cc1ccc(S(=O)(=O)Nc2ccc3c(c2)CC(=O)N([C@@H](C)CO)C[C@@H](C)[C@H](CN(C)S(=O)(=O)c2ccc(C)cc2)O3)cc1,.,.,.,.,95.4*,.
O=C(N[C@H]1CC[C@@H](CCNC(=O)C2CCC2)O[C@H]1CO)c1ccccn1,.,.,.,.,-3.2,.
C[C@@H]1CCCCO[C@H](CN(C)S(=O)(=O)c2ccc(F)cc2)[C@@H](C)CN([C@@H](C)CO)C(=O)c2cc(NC(=O)Cc3ccccc3)ccc2O1,.,.,.,.,-90.3,.

# Bioassay records from PubChem.
